# High-throughput results as filed in PubChem BioAssay.
# HTR1A agonist: 5-HT1a (human) receptor agonism. P08908. CHO 5-HT1a Ga15 NFAT-bla reporter, FRET ratio; 0% basal, 100% maximal reference agonist. 65,000 tested, 0.56% active. activation, % at 10 µM;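 active means activation above the screen-wide mean activation plus 3 SD, cut at about 19% in these data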;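 further: 0% = DMSO wells and 100% = 5-CT at EC100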
# S1P1 ag-PAM: activates or potentiates agonism at human S1P1 receptor; S1P1 CRE-bla cells, forskolin, beta-lactamase FRET, potentiator mode; S1P1 agonist co-added at EC20, 2 nM; 100% = saturating reference agonist, 0% = basal; activation, % at 9.5 µM; P21453; 56,000 tested, 0.57% active;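 active means activation above a cutoff set at the mean activation of all tested compounds plus 3 SD, cut at about 54% in these data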;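 further: forskolin at 4 µM as EC80 and the EC20 agonist is SEW2871; 100% = SEW2871 at its EC100 plus forskolin at EC80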
# 5HT1a antag: 5-HT1a (human) receptor antagonism; CHO 5-HT1a Ga15 NFAT-bla reporter, antagonist mode; inhibition, % at 10 µM; 62,000 tested, 0.68% active;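 active means inhibition above the mean of all tested compounds plus 3 SD, cut at about 43% in these data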;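 further: receptor stimulated by 5-CT agonist at 100 nM near EC80; beta-lactamase reporter measured by ratiometric fluorescence of a cleavable substrate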
# S1P3 agonist: activates the human S1P3 receptor | S1P3 NFAT-BLA reporter cells, agonism, FRET ratio; relative to 1 µM S1P, basal subtracted | activation, % at 4.5 µM | 60,000 tested, 0.1% active;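 active means activation above the screen-wide mean plus 3 SD, cut at about 4.5% in these data, passing the limit was not always enough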
#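 Assay system: CHO cells stably expressing human S1P3, Gα16 and NFAT-β-lactamase reporter. Timing: overnight plating, 4 h compound 37 °C, 2 h substrate RT. Signal: β-lactamase FRET emission ratio 460/535 nm. Measure: percent activation versus median 1 µM S1P response, basal-subtracted, per plate. Repeats: primary screen single test, confirmation screen in triplicate.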
# 5HT1E antag: antagonists of human 5-HT1E serotonin receptor. 65,000 tested, 0.99% active. CHO 5-HT1E Ga15 NFAT-bla reporter, FRET, antagonist. inhibition, % at 6 µM;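 active means inhibition above a set limit, the mean inhibition across every tested compound plus 3 SD, cut at about 29% in these data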;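 further: signal is the 460 over 535 nm emission ratio of beta-lactamase substrate; 0% = agonist plus DMSO wells and 100% = wells without agonist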
# Target sequence (P28566 whole entry, looked up): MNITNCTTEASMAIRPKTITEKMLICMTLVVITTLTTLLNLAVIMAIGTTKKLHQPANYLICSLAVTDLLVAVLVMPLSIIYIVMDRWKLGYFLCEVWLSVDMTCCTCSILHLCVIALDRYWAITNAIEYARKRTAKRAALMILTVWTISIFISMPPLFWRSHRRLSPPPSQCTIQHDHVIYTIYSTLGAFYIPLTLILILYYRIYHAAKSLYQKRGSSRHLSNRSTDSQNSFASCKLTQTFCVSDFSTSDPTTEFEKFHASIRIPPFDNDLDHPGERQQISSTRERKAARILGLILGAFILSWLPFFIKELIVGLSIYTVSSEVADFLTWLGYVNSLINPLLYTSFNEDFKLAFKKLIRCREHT
# HTR1E agonist: 5-HT1E (human) receptor agonism; CHO 5-HT1E Ga15 NFAT-bla reporter, FRET; 0% DMSO wells, 100% control agonist wells; 65,000 tested, 0.69% active; activation, % at 6 µM; P28566;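 active means activation above a set limit, the screen-wide mean activation plus 3 SD, cut at about 8.5% in these data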;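 further: 100% = positive control agonist at 1 µM giving full maximal response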
# An asterisk follows results filed as active; . = no result shown. Compounds with a hit are over-represented: about 3% of the library has one in this group of screens.
SMILES,HTR1A agonist,S1P1 ag-PAM,5HT1a antag,S1P3 agonist,5HT1E antag,HTR1E agonist
CCc1nc(N)c(C#N)c(-c2ccncc2)c1C,1.0,-36.0,-13.0,-1.1,5.1,0.7
Cc1cc(C)n(-c2nncn2/N=C/c2ccccc2F)n1,-1.9,7.4,54.7*,-1.3,12.4,-1.6
CCOc1ccc(Nc2cc(C)nc(-n3nc(C)cc3C)n2)cc1,-4.1,-44.2,52.3*,0.0,79.6*,0.6
COc1ccccc1-c1cc(-c2cc(Cl)ccc2O)n[nH]1,2.6,7.0,.,-4.4,8.1,-0.6
O=C(CSc1nnc(-c2cccs2)o1)c1cccs1,0.1,7.4,-5.5,1.1,1.7,-0.8
c1ccc2c(c1)[nH]c1c(N3CCC4(CC3)OCCO4)ncnc12,4.0,13.5,.,-6.9,22.4,-0.7
CCOC(=O)c1cc2occc2n1CC(=O)Nc1ccc(OC)cc1OC,-0.3,14.6,15.0,-0.1,8.9,1.2
COc1cc(OC)cc(C(C)=O)c1,-3.8,-21.9,7.2,-1.1,4.2,-0.4
Cc1nn(-c2ccccc2)c2sc(-c3n[nH]c(=S)o3)cc12,2.3,-2.9,2.2,-0.3,4.9,0.5
Clc1cccc(N2CCN(CCNc3nc4ccccc4n4cnnc34)CC2)c1,6.0,-13.2,17.4,-0.9,5.7,8.9*
Cc1cc(/C=N/n2cnnc2)c(C)n1-c1ccc(OCc2ccc(F)cc2)cc1,-2.1,142.1*,20.7,-2.3,20.5,0.6
CCC(=O)NCCc1cc2cc(C)c(C)cc2[nH]c1=O,224.3*,-18.1,1.4,-1.0,-0.7,0.2
CCN(CC)c1ccc2c(C)c(CN3CCOCC3)c(=O)oc2c1,23.4*,-64.9,-43.0,1.8,-16.0,5.5
Cc1ccc2c(c1)[nH]c1c(N3CCN(Cc4ccccc4)CC3)ncnc12,-1.2,132.8*,23.9,-2.3,8.6,0.8
CC1(C)Cc2cccc(OCC(O)CN3CCN(c4ccccn4)CC3)c2O1 (configuration not stated),21.2*,14.8,11.0,-0.1,-4.4,0.1
O=C(CSc1nc(-c2cccs2)cc(C(F)(F)F)n1)NCc1ccco1,-3.3,-1.3,3.8,-1.0,3.8,0.5
COc1ccccc1N=c1oc2cc(O)ccc2cc1C(=O)NCC1CCCO1 (configuration not stated),53.6*,-69.7,-66.0,3.4,-30.2,14.7*
COc1ccc(Nc2nc(C)cc(C)c2C#N)cc1OC,-2.9,-18.7,15.6,-0.7,10.2,0.4
O=C(CCN1CCN(c2ccccc2F)CC1)Nc1ccc2c(c1)OCO2,8.3,-5.1,83.7*,-0.1,0.4,-0.5
O=C(O)C1C2C=CC(C2)C1C(=O)NCCc1cccc(Cl)c1 (configuration not stated),7.6,.,0.0,-0.3,8.1,11.5*
CCOC(=O)CCc1c(C)c2ccc(O)cc2oc1=O,0.9,.,-11.7,-0.4,-7.2,-0.4
COc1ccc(OC)c(S(=O)(=O)N2c3cc(F)ccc3CCC2C)c1 (configuration not stated),0.1,-6.4,10.1,-0.3,-7.3,0.3
O=S(=O)(Nc1nccs1)c1ccc(NS(=O)(=O)c2cccs2)cc1,1.7,4.6,-3.8,-0.9,9.3,-1.3
COc1ccccc1C(c1nnnn1Cc1ccccc1)N1CCN(c2nc3ccccc3s2)CC1 (configuration not stated),2.5,3.6,44.4*,-1.4,-8.7,1.1
COC(=O)c1ccc(-c2sc3nc(N4CCOCC4)c4c(c3c2N)CCCC4)o1,25.5*,-34.0,.,1.1,11.8,5.4
SMILES,HTR1A agonist,S1P1 ag-PAM,5HT1a antag,S1P3 agonist,5HT1E antag,HTR1E agonist
Cc1c(C(=O)OCC2CCCO2)[nH]c2c1C(=O)CC(c1ccco1)C2 (configuration not stated),-5.2,2.3,15.3,-0.3,8.7,-0.6
CCc1ccccc1N(CC(=O)N1CCN(c2ccccc2)CC1)S(C)(=O)=O,-1.2,6.3,-1.9,-1.1,-8.2,-0.1
CCOC(=O)c1sc2nc(SCC#N)n(CCCN3CCCC3=O)c(=O)c2c1C,1.4,.,1.8,.,12.4,-0.5
CC1(C)CC(=O)C(C=Nc2ccccc2)=C(O)C1,-4.1,-9.1,19.0,-1.4,16.5,-1.7
CC1CN(c2nnnn2-c2ccccc2)CC(C)O1 (configuration not stated),-1.4,-19.6,-6.2,-0.6,-7.4,53.6*
C=CCn1c(-c2cccs2)nc2ccccc21,0.1,14.2,5.7,-0.1,5.0,0.2
C=CCn1c(O)c(C2=c3ccccc3=NC2=O)sc1=Nc1ccc(O)cc1,-9.6,9.8,55.0*,-1.0,11.7,0.4
COc1ccccc1N=c1oc2cc(O)ccc2cc1C(N)=O,44.7*,-52.0,-92.1,1.5,-24.6,18.8*
Cc1ccc(OCC(O)Cn2c(=N)n(CCN3CCCCC3)c3ccccc32)cc1 (configuration not stated),0.0,-13.2,42.7*,-1.9,5.8,-0.6
CCCOCCOC(=O)c1[nH]c2c(c1C)C(=O)CC(c1cc(OC)ccc1OC)C2 (configuration not stated),0.0,14.8,76.5*,-1.7,81.4*,0.2
CN(C)c1ccnc(NCc2ccccc2)c1C#N,20.3*,0.6,10.4,-0.5,10.4,0.0
CC1=C(C(=O)OC2CCCC2)C(c2ccc(C)o2)C2=C(CC(c3cccs3)CC2=O)N1 (configuration not stated),0.1,14.0,44.6*,-1.7,39.5*,-0.2
Cc1ccc(S(=O)(=O)N2CCCC(C(=O)NCCc3ccc4c(c3)OCO4)C2)cc1 (configuration not stated),-2.6,10.0,7.0,0.4,4.3,0.3
COc1ccc(C2C(C(=O)Nc3ccccc3)=C(C)Nc3nc(CCCO)nn32)cc1 (configuration not stated),-2.4,1.8,-6.0,-1.1,6.4,-1.6
CCOc1cc(S(=O)(=O)NCc2ccccn2)c(C)cc1C,53.5*,-12.9,2.5,-1.0,4.6,0.0
Cc1ccc(CCNC(=O)c2coc3nc4ccccc4nc23)cc1,3.0,-48.0,-16.8,1.0,-3.4,13.3*
COc1ccc(S(=O)(=O)N(C)CC(=O)NC2CC2)cc1,-0.6,-9.8,-9.2,-0.7,0.3,0.2
Cc1cccc(NC(=O)Nc2cccc(C#N)c2)n1,-0.2,-30.6,26.7,-0.7,-6.3,0.5
COc1ccc2[nH]c(O)c(NC(C)=O)c2c1,-0.9,4.8,-2.9,-1.4,4.6,12.7*
CCc1nc2ccccc2c(C(=O)OCC(=O)NCCCN2CCCC2=O)c1C,0.4,3.9,-4.0,-0.2,8.4,-0.8
